# According to ChEMBL document CHEMBL1150419, “Structure-activity relationships of a peptide inhibitor of the human FcRn:human IgG interaction” (Bioorg Med Chem, 2008):
# Bridge positions count the residues as written; N and C are the ends. Peptide text beside a SMILES is read from it.
# Assays:
# [1] = molecular target: T1, IgG receptor FcRn large subunit p51 (Homo sapiens, UniProt P55899); assay: Inhibition of human IgG binding to soluble human FcRn by ELISA
# How it was run: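 Biotinylated soluble human FcRn immobilized on neutravidin plates, incubated with hIgG (3 nM, constant) and peptide at varying concentrations for 2 h at 37 °C. After washing, bound hIgG detected with peroxidase-conjugated hIgG-specific Fab fragments.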
# [2] = molecular target: T1, IgG receptor FcRn large subunit p51; assay: Binding affinity to human FcRn at pH 6 by surface plasmon resonance assay
# How it was run: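 Soluble human FcRn coupled to the dextran surface of a CM5 chip; peptide dilutions flowed over the chip. The equilibrium response at each dilution was plotted against concentration and fitted to a steady-state affinity model to give Kd.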
# [3] = molecular target: T1, IgG receptor FcRn large subunit p51; assay: Binding affinity to human FcRn at pH 7.4 by surface plasmon resonance assay
# How it was run: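 Soluble human FcRn coupled to the dextran surface of a CM5 chip; peptide dilutions flowed over the chip. Equilibrium response at each dilution plotted against concentration, and Kd fitted with a steady-state affinity model.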
# [4] = Stability in presence of subtilisin assessed as intact peptide after 18 hrs; type: ADME; settings: subtilisin (protease solution); read-out: Stability
# How it was run: (§1)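 Peptide dissolved in PBS at 0.3 mg/mL and treated with a 470-fold molar excess of Subtilisin Carlsberg. The fraction of intact peptide remaining was recorded.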
# [5] = Stability in presence of subtilisin assessed as intact peptide after 1 hr; type: ADME; settings: subtilisin (protease solution); read-out: Stability; how it was run: as §1
# T1 sequence (P55899 whole entry, the tested form may be a part): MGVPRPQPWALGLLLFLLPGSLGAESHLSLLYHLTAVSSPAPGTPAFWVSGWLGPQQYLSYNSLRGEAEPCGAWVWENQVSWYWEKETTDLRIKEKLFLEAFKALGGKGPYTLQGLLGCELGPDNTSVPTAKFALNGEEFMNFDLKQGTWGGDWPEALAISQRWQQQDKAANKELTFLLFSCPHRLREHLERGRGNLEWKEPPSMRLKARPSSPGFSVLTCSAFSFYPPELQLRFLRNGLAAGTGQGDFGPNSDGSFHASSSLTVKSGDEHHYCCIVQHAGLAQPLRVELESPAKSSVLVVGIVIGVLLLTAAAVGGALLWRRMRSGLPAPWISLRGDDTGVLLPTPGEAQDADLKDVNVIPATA
Compound,IC50 [1] [µM],Kd [2] [µM],Kd [3] [µM],remaining at 18 h [4] [%],remaining at 1 h [5] [%]
CC(C)C[C@@H](C(=O)N[C@@H](Cc1ccc(O)cc1)C(=O)N1CCC[C@H]1C(=O)N[C@@H](CS)C(=O)O)N(C)C(=O)CN(C)C(=O)CNC(=O)[C@H](Cc1ccccc1)NC(=O)[C@H](Cc1ccsc1)NC(=O)CNC(=O)[C@@H](NC(=O)[C@@H](NC(=O)[C@H](Cc1ccccc1)NC(=O)[C@@H](N)CCCN=C(N)N)C(C)(C)S)[C@@H](C)O,45,2,3,,
CC(C)C[C@@H](C(=O)N[C@@H](Cc1ccc(O)cc1)C(=O)N1CCC[C@H]1C(=O)N[C@@H](CS)C(=O)O)N(C)C(=O)CN(C)C(=O)CNC(=O)[C@H](Cc1ccccc1)NC(=O)[C@H](Cc1ccncc1)NC(=O)CNC(=O)[C@@H](NC(=O)[C@@H](NC(=O)[C@H](Cc1ccccc1)NC(=O)[C@@H](N)CCCNC(=N)N)C(C)(C)S)[C@@H](C)O,1.3,0.067,0.28,,
CC(C)C[C@@H](C(=O)N[C@@H](Cc1ccc(O)cc1)C(=O)N1CCC[C@H]1C(=O)N[C@@H](CS)C(=O)O)N(C)C(=O)CN(C)C(=O)CNC(=O)[C@H](Cc1ccccc1)NC(=O)[C@H](CCCN)NC(=O)CNC(=O)[C@@H](NC(=O)[C@@H](NC(=O)[C@H](Cc1ccccc1)NC(=O)[C@@H](N)CCCNC(=N)N)C(C)(C)S)[C@@H](C)O,12,1.3,1.2,,
CC(C)C[C@@H](C(=O)N[C@@H](Cc1ccc(O)cc1)C(=O)N1CCC[C@H]1C(=O)N[C@@H](CS)C(=O)O)N(C)C(=O)CNC(=O)[C@@H](C)NC(=O)[C@H](Cc1ccccc1)NC(=O)[C@H](Cc1cnc[nH]1)NC(=O)CNC(=O)[C@@H](C)N(C)C(=O)[C@@H](NC(=O)[C@H](Cc1ccccc1)NC(=O)[C@@H](N)CCCNC(=N)N)C(C)(C)S,8,,,95,100
CC(C)C[C@H](NC(=O)CNC(=O)CNC(=O)[C@H](Cc1ccccc1)NC(=O)[C@H](Cc1cnc[nH]1)NC(=O)CNC(=O)[C@@H](NC(=O)[C@@H](NC(=O)[C@H](Cc1ccccc1)NC(=O)[C@H](CCCNC(=N)N)NC(=O)[C@@H](N)CCC(N)=O)C(C)(C)S)[C@@H](C)O)C(=O)N[C@@H](Cc1ccc(O)cc1)C(=O)N1CCC[C@H]1C(=O)N[C@@H](CS)C(=O)N[C@@H](CC(N)=O)C(=O)NCC(=O)N1CCC[C@H]1C(=O)O,2,0.25,,0,5
C[C@@H](O)[C@H](NC(=O)[C@@H](NC(=O)[C@H](Cc1ccccc1)NC(=O)[C@H](CCCN=C(N)N)NC(=O)[C@@H](N)CCC(N)=O)C(C)(C)S)C(=O)NCC(=O)N[C@@H](Cc1cnc[nH]1)C(=O)N[C@@H](Cc1ccccc1)C(=O)N[C@H](Cc1ccccc1)C(=O)NCC(=O)N1CCC[C@H]1C(=O)N[C@@H](Cc1ccc(O)cc1)C(=O)N1CCC[C@H]1C(=O)N[C@@H](CS)C(=O)N[C@@H](CC(N)=O)C(=O)NCC(=O)N1CCC[C@H]1C(=O)O,39,18.3,,0,5
CC[C@H](C)[C@@H]1NC(=O)CNC(=O)CNC(=O)[C@H](Cc2ccccc2)NC(=O)[C@H](Cc2cnc[nH]2)NC(=O)CNC(=O)[C@H]([C@@H](C)O)NC(=O)[C@H](C(C)C)NC(=O)[C@@H](NC(=O)CNC(=O)CNC(=O)CN)CSSC[C@@H](C(=O)N[C@@H](CC(N)=O)C(=O)N[C@@H](Cc2ccc(O)cc2)C(=O)N[C@@H](CCC(N)=O)C(=O)O)NC(=O)[C@H](Cc2ccc(O)cc2)NC1=O (H-GGGCVTGHFGGIYCNYQ-OH; disulfide 4-14),33,5.2,35,,
CC[C@H](C)[C@H](NC(=O)[C@@H](NC(=O)[C@@H](N)CCCCN)[C@@H](C)CC)C(=O)N[C@H]1CSSC[C@@H](C(=O)N[C@@H](CCC(N)=O)C(=O)NCC(=O)N[C@@H](CCCCN)C(=O)O)NC(=O)[C@H](Cc2ccc(O)cc2)NC(=O)[C@H](CCSC)NC(=O)CNC(=O)CNC(=O)[C@H](Cc2ccccc2)NC(=O)[C@H](Cc2cnc[nH]2)NC(=O)CNC(=O)[C@@H]2CCCN2C(=O)[C@H](CO)NC1=O (H-KIICSPGHFGGMYCQGK-OH; disulfide 4-14),64,22,78,,
CC[C@H](C)[C@@H]1NC(=O)CNC(=O)[C@H](CC(=O)O)NC(=O)[C@H]([C@@H](C)CC)NC(=O)[C@H](Cc2cnc[nH]2)NC(=O)CNC(=O)[C@H](CCC(=O)O)NC(=O)[C@H]([C@@H](C)CC)NC(=O)[C@@H](NC(=O)[C@H](Cc2ccc(O)cc2)NC(=O)[C@H](CO)NC(=O)[C@@H]2CCCN2)CSSC[C@@H](C(=O)N[C@@H](Cc2ccccc2)C(=O)N[C@@H](CC(N)=O)C(=O)N[C@@H](C)C(=O)O)NC(=O)[C@H](Cc2ccc(O)cc2)NC1=O (H-PSYCIEGHIDGIYCFNA-OH; disulfide 4-14),49,8.8,76,,
